Measured values as given in ChEMBL document CHEMBL1145048, “Functionalized glycomers as growth inhibitors and inducers of apoptosis in human glioblastoma cells” (J Med Chem, 2003).

Key:
[1] = Glycomer activity determined as growth inhibition of human glioblastoma LN18 cells; type: functional, cell-based
In short: (§1)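 Cells grown 24 h with FCS, then 24 h without FCS, then exposed to glycomers at increasing concentrations in serum-free medium for 24 h. MTT at 0.2 mg/mL was added for the last 2 h, formazan was dissolved in 0.1 N HCl/2-propanol and read at 540 nm. Growth inhibition = treated/control MTT reduction. IC50 is the concentration giving 50% inhibition from dose–response curves. Triplicate, mean ± SD.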

[2] = Glycomer activity determined as growth inhibition of human glioblastoma LNZ308 cells; type: functional, cell-based; in short: as §1
[3] = Apoptosis index was determined against human glioblastoma LN18 cells at concentration of 25 uM after total exposure time of 24 hours; type: functional, cell-based
In short: (§2)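 Cells seeded to half confluence in DMEM-10% FCS for 24 h, then held 24 h without FCS before glycomer addition in serum-free medium. At the end of the incubation, histone-associated DNA fragments (mono- and oligonucleosomes) in still-adherent cells were measured by photometric ELISA (absorbance 405 nm). Apoptosis index = absorbance of treated / untreated wells, untreated set at 1.00. Done in triplicate.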

[4] = Efficacy index was evaluated as ratio of apoptosis index to MTT reduction for human glioblastoma LN18 cells at 0 uM concentration; type: functional, cell-based
In short: (§3)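 Cells grown 24 h with FCS, then deprived of FCS for 10 h, then exposed to glycomers for 12 h. In adherent cells, MTT reduction (540 nm), [3H]-thymidine incorporation (cpm) and nucleosome-fragment apoptosis index (treated vs control) were measured. Efficacy index = ratio of thymidine incorporation or apoptosis index to MTT reduction.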

[5] = Efficacy index was evaluated as ratio of apoptosis index to MTT reduction for human glioblastoma LN18 cells at 11.3 uM concentration; type: functional, cell-based; in short: as §3
[6] = Apoptosis index was determined against human glioblastoma LN18 cells at 16 uM after total exposure of 10 hours; type: functional; in short: as §2
[7] = Efficacy index was evaluated as ratio of apoptosis index to MTT reduction for human glioblastoma LN18 cells at 22.5 uM concentration; type: functional, cell-based; in short: as §3
[8] = Efficacy index was evaluated as ratio of apoptosis index to MTT reduction for human glioblastoma LN18 cells at 4.5 uM concentration; type: functional, cell-based; in short: as §3
[9] = Efficacy index was evaluated as ratio of inhibition of DNA synthesis (3HT incorporation) to inhibition of growth(MTT) for human glioblastoma LN18 cells at 0 uM concentration; type: functional, cell-based; in short: as §3
[10] = Efficacy index was evaluated as ratio of inhibition of DNA synthesis (3HT incorporation) to inhibition of growth(MTT) for human glioblastoma LN18 cells at 11.3 uM concentration; type: functional, cell-based; in short: as §3
[11] = Efficacy index was evaluated as ratio of inhibition of DNA synthesis (3HT incorporation) to inhibition of growth(MTT) for human glioblastoma LN18 cells at 22.5 uM concentration; type: functional, cell-based; in short: as §3
[12] = Efficacy index was evaluated as ratio of inhibition of DNA synthesis (3HT incorporation) to inhibition of growth(MTT) for human glioblastoma LN18 cells at 4.5 uM concentration; type: functional, cell-based; in short: as §3
[13] = Efficacy index was evaluated as ratio of apoptosis index to MTT reduction for human glioblastoma LNZ308 cells at 0 uM concentration; type: functional, cell-based; in short: as §3
[14] = Efficacy index was evaluated as ratio of apoptosis index to MTT reduction for human glioblastoma LNZ308 cells at 11.3 uM concentration; type: functional, cell-based; in short: as §3
[15] = Efficacy index was evaluated as ratio of apoptosis index to MTT reduction for human glioblastoma LNZ308 cells at 22.5 uM concentration; type: functional, cell-based; in short: as §3
[16] = Efficacy index was evaluated as ratio of apoptosis index to MTT reduction for human glioblastoma LNZ308 cells at 4.5 uM concentration; type: functional, cell-based; in short: as §3
[17] = Apoptosis index was determined against human glioblastoma LNZ308 cells at 16 uM and total exposure time of 10 hours; type: functional; in short: as §2
[18] = Efficacy index was evaluated as ratio of inhibition of DNA synthesis (3HT incorporation) to inhibition of growth(MTT) for human glioblastoma LNZ308 cells at 0 uM concentration; type: functional, cell-based; in short: as §3
[19] = Efficacy index was evaluated as ratio of inhibition of DNA synthesis (3HT incorporation) to inhibition of growth(MTT) for human glioblastoma LNZ308 cells at 11.3 uM concentration; type: functional, cell-based; in short: as §3
[20] = Efficacy index was evaluated as ratio of inhibition of DNA synthesis (3HT incorporation) to inhibition of growth(MTT) for human glioblastoma LNZ308 cells at 22.5 uM concentration; type: functional, cell-based; in short: as §3
[21] = Efficacy index was evaluated as ratio of inhibition of DNA synthesis (3HT incorporation) to inhibition of growth(MTT) for human glioblastoma LNZ308 cells at 4.5 uM concentration; type: functional, cell-based; in short: as §3
[22] = Apoptosis index was determined against human glioblastoma LNZ308 cells at concentration of 25 uM after otal exposure time of 24 hours; type: functional, cell-based; in short: as §2
[23] = Apoptosis index was determined against human glioblastoma LN18 cells at concentration of 11 uM after total exposure time of 15 hours; type: functional, cell-based; in short: as §2
[24] = Apoptosis index was determined against human glioblastoma LNZ308 cells at concentration of 11 uM after total exposure time of 15 hours; type: functional, cell-based; in short: as §2

Molecule C=CCOC1C(O)C(CNS(=O)(=O)c2cccc(C(F)(F)F)c2)OC(Oc2ccc(I)cc2)C1OC(=O)C(C)C (centres undefined) has an IC50 ([1]; Homo sapiens, LN-18) of 12.5 µM and an IC50 ([2]; Homo sapiens, LNZ308) of 7.5 µM.

Molecule C=CCO[C@@H]1[C@H](O)[C@H](Oc2ccc(I)cc2)O[C@@H](COS(=O)(=O)c2cccc(C(F)(F)F)c2)[C@H]1O has an IC50 ([1]; Homo sapiens, LN-18) of 21 µM and an IC50 ([2]; Homo sapiens, LNZ308) of 19 µM.

For CCCO[C@@H]1[C@H](O)[C@H](Oc2ccccc2)O[C@@H](COCc2ccccc2)[C@H]1O, the Apoptosis index [3] was 1.29, the IC50 ([1]; Homo sapiens, LN-18) was greater than 50 µM and the IC50 ([2]; Homo sapiens, LNZ308) was greater than 50 µM.

With C=CCO[C@@H]1[C@H](O)[C@H](Oc2ccc(Br)cc2)O[C@@H](COCc2ccccc2)[C@H]1O the Apoptosis index [3] was 1.19, the IC50 ([1]; Homo sapiens, LN-18) was greater than 50 µM and the IC50 ([2]; Homo sapiens, LNZ308) was greater than 50 µM.

For C=CCO[C@H]1[C@H](O)[C@H](COS(=O)(=O)c2cccc(C(F)(F)F)c2)O[C@@H](Oc2ccc(Br)cc2)[C@H]1OC(=O)CCC, the IC50 ([1]; Homo sapiens, LN-18) was greater than 50 µM and the IC50 ([2]; Homo sapiens, LNZ308) was greater than 50 µM.

C=CCO[C@H]1[C@H](O)[C@H](COS(=O)(=O)c2cccc(C(F)(F)F)c2)O[C@@H](Oc2ccc(I)cc2)[C@H]1OC(=O)CCc1ccccc1 gave an IC50 ([1]; Homo sapiens, LN-18) greater than 50 µM and an IC50 ([2]; Homo sapiens, LNZ308) greater than 50 µM.

Work on C=CCO[C@H]1[C@H](O)[C@H](COS(=O)(=O)c2cccc(C(F)(F)F)c2)O[C@@H](Oc2ccc(I)cc2)[C@H]1OC(C)=O yielded an IC50 ([1]; Homo sapiens, LN-18) of 12.5 µM and an IC50 ([2]; Homo sapiens, LNZ308) of 13 µM.

Work on CO[C@@H]1[C@H](O)[C@H](Oc2ccc(I)cc2)O[C@@H](COS(=O)(=O)c2cccc(C(F)(F)F)c2)[C@H]1O yielded an IC50 ([1]; Homo sapiens, LN-18) greater than 50 µM and an IC50 ([2]; Homo sapiens, LNZ308) greater than 50 µM.

CCCC(=O)O[C@@H]1[C@H](Oc2ccc(I)cc2)O[C@@H](COCc2ccccc2)[C@@H](O)[C@@H]1OC showed an IC50 ([1]; Homo sapiens, LN-18) greater than 50 µM and an IC50 ([2]; Homo sapiens, LNZ308) greater than 50 µM.

For C=CCO[C@H]1[C@H](O)[C@H](COCc2ccccc2)O[C@@H](Oc2ccc(Br)cc2)[C@H]1OC(=O)CCC, the IC50 ([1]; Homo sapiens, LN-18) was greater than 50 µM and the IC50 ([2]; Homo sapiens, LNZ308) was greater than 50 µM.

Molecule C=CCO[C@H]1[C@H](O)[C@H](COS(=O)(=O)c2cccc(C(F)(F)F)c2)O[C@@H](Oc2ccc(I)cc2)[C@H]1OC(=O)CC has an Efficacy index [4] of 0.93, an Efficacy index [5] of 3.51 and an Apoptosis index [6] of 3.82. For the same molecule, the Efficacy index [7] was 9.6, the Efficacy index [8] was 1.19 and the Efficacy index [9] was 16.2. The Efficacy index [10] was 0.23, the Efficacy index [11] was 0.3 and the Efficacy index [12] was 4.87. The IC50 ([1]; Homo sapiens, LN-18) was 7 µM, the Efficacy index [13] was 0.95 and the Efficacy index [14] was 2.03. For the same molecule, the Efficacy index [15] was 5.09, the Efficacy index [16] was 0.99 and the Apoptosis index [17] was 8.97. For the same molecule, the Efficacy index [18] was 9.79, the Efficacy index [19] was 1.23 and the Efficacy index [20] was 0.24. The Efficacy index [21] was 5 and the IC50 ([2]; Homo sapiens, LNZ308) was 11.5 µM.

C=CCO[C@H]1[C@H](O)[C@H](COS(=O)(=O)c2cccc(C(F)(F)F)c2)O[C@@H](Oc2ccc(I)cc2)[C@H]1OC(=O)CCC (stereo in doubt; 8c) [listing 1 of 2 here] showed an IC50 ([1]; ln18) of 43 µM and an IC50 ([2]; lnz308) of 41 µM.

C=CCO[C@H]1[C@H](O)[C@H](COS(=O)(=O)c2cccc(C(F)(F)F)c2)O[C@@H](Oc2ccc(I)cc2)[C@H]1OC(=O)CCC (stereo in doubt; 8c) [listing 2 of 2 here] showed an Apoptosis index [3] of 0.44 and an Apoptosis index [22] of 0.41.

For C=CCOC1C(O)C(CNS(=O)(=O)c2cccc(C(F)(F)F)c2)OC(Oc2ccc(I)cc2)C1OC(=O)CCC (stereo in doubt; 10b), the IC50 ([1]; ln18) was 6.5 µM and the IC50 ([2]; Homo sapiens, LNZ308) was 17.5 µM.

C=CCOC1C(O)C(CNS(=O)(=O)c2cccc(C(F)(F)F)c2)OC(Oc2ccc(I)cc2)C1OC(=O)CC (centres undefined) showed an Apoptosis index [23] of 0.98, an Efficacy index [4] of 0.93 and an Efficacy index [5] of 1.63. The Efficacy index [7] was 8.43, the Efficacy index [8] was 0.88 and the Efficacy index [9] was 16.2. The Efficacy index [10] was 0.07, the Efficacy index [11] was 0.47 and the Efficacy index [12] was 3.11. For the same molecule, the Efficacy index [13] was 0.95, the Efficacy index [14] was 1.81 and the Efficacy index [15] was 6.18. It also gave an Efficacy index [16] of 0.72, an Apoptosis index [24] of 1.45 and an Efficacy index [19] of 0.64. The Efficacy index [20] was 0.35.
